Measured values of several laboratories.
Each line is one published result; the experiments were not run side by side.
Read-out: cell growth or viability

| Structure (SMILES) | cell line | technique | time | endpoint | result |
| --- | --- | --- | --- | --- | --- |
| CCc1oc2cc(S(=O)(=O)Nc3ccc(S(=O)(=O)Nc4nccs4)cc3)ccc2c1C(=O)c1cc(Br)c(O)c(Br)c1 | human Skin fibroblast | MTT | 96 h | IC50 | 146 µM |
| CO[C@H]1[C@H](O[C@H]([C@H]2O[C@@H](n3ccc(=O)[nH]c3=O)[C@H](O)[C@@H]2O)[C@H](NCCCNC(=O)[C@@H](NC(=O)[C@@H](NC(=O)N[C@H](C(=O)O)C(C)C)[C@@H]2CCN=C(N)N2)[C@@H](OC(=O)CCCCCCCCCCCCN(O)C(=N)N)C(C)C)C(=O)O)O[C@H](CN)[C@H]1O | BT-474 | WST-1 | – | IC50 | 0.85 µM |
| COc1cccc2c1C(=O)c1c(O)c3c(c(O)c1C2=O)C[C@@](O)(C(=O)CO)C[C@@H]3O[C@H]1C[C@H](N)[C@H](O)[C@H](C)O1 | human Skin fibroblast | MTT | 24 h | IC50 | > 100 µM |
| C[C@H](Nc1ccc2c(c1)OCCn1cc(N3C(=O)OC[C@H]3C(F)F)nc1-2)C(N)=O | NCI-H1563 | ATP luminescence | 5 days | EC50 | 0.149 µM |
| CC(C)(C)c1cnc(CSc2cnc(NC(=O)C3CCN(C(=O)CCCCCCCN4Cc5cc6c(cc5C4)C(=O)N(C4CCC(=O)NC4=O)C6=O)CC3)s2)o1 (stereo not shown) | MES-SA | MTT | – | IC50 | 0.0853 µM |
| Cc1cc2c(C(=O)O)cccc2n1-c1nc2c(c(NCc3ccccc3)n1)CCCN2 | MOLM16 | – | 72 h | IC50 | 0.7 µM |
| Cc1nc(NC(=O)N2CCC[C@H]2C(N)=O)sc1-c1ccnc(C(C)(C)C(F)(F)F)c1 | NCI-H1563 | ATP luminescence | 5 days | EC50 | 7.42 µM |
| CO[C@H]1[C@H](O[C@H]([C@H]2O[C@@H](n3ccc(=O)[nH]c3=O)[C@H](O)[C@@H]2O)[C@H](NCCCNC(=O)[C@@H](NC(=O)[C@@H](NC(=O)N[C@H](C(=O)O)C(C)C)[C@@H]2CCN=C(N)N2)[C@@H](O)C(C)C)C(=O)O)O[C@H](CN)[C@H]1O | BT-474 | WST-1 | – | IC50 | > 35 µM |
| CONC(=O)c1cccc2c1cc(C)n2-c1nc2c(c(NCc3ccccc3)n1)CCCN2 | MOLM16 | – | 72 h | IC50 | 0.4 µM |
| COC(=O)c1cc(C(C)=NNc2nc(-c3ccc(C)cc3)cs2)ccc1O | human Skin fibroblast | MTT | 96 h | IC50 | 10.2 µM |
| NC(=O)C1CN(C(=O)CCl)c2ccccc2O1 (stereo not shown) | BT-474 | fluorescence | 5 days | IC50 | 17.5 µM |
| C[C@H]1[C@H](C)CC[C@]2(C(=O)O)CC[C@]3(C)C(=CC[C@@H]4[C@@]5(C)CC[C@H](O)C(C)(C)[C@@H]5CC[C@]43C)[C@H]12 | human Skin fibroblast | MTT | 24 h | IC50 | 32.3 µM |
| COc1cc([C@@H]2c3cc4c(cc3[C@@H](O[C@@H]3O[C@@H]5CO[C@@H](C)O[C@H]5[C@H](O)[C@H]3O)[C@H]3COC(=O)[C@H]23)OCO4)cc(OC)c1O | SK-HEP1 | SRB | 72 h | IC50 | 2.7 µM |
